Measured values reported in ChEMBL document CHEMBL1136986, “Identification of anxiolytic/nonsedative agents among indol-3-ylglyoxylamides acting as functionally selective agonists at the gamma-aminobutyric acid-A (GABAA) alpha2 benzodiazepine receptor” (J Med Chem, 2009).
Active and inactive are the calls of the source. The calls are words filed in the database; no cut-off is given here.

Legend:
[1] = Displacement of [3H]flumazenil from Benzodiazepine receptor in bovine cerebral cortex membrane; type: cell membranes, Bos taurus
[2] = molecular target: Gamma-aminobutyric acid receptor subunit alpha-2 (Rattus norvegicus, UniProt P18508+P23576+P63138); experiment: Displacement of [3H]flumazenil from rat GABA-A alpha-2-beta-2-gamma-2 receptor expressed in HEK293 cells; type: cell-based
Sequence of Gamma-aminobutyric acid receptor subunit alpha-2 (P23576 whole entry, one chain of several): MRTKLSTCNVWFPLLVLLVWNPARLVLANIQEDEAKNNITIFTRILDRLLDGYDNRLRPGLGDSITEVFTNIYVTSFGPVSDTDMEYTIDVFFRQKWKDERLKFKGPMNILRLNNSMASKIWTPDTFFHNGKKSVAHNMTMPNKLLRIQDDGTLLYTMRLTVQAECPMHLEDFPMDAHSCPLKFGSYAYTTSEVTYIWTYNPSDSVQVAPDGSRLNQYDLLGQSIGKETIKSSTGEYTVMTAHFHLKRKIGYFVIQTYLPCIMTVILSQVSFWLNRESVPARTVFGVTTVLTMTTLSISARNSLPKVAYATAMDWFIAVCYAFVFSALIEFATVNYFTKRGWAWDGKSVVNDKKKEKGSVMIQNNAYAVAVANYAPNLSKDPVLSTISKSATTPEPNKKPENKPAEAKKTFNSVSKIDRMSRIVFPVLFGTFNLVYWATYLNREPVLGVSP
Method in brief: (§1)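 HEK293 membranes expressing rat α1β2γ2, α2β2γ2 or α5β3γ2, made in 10 mM potassium phosphate pH 7.4 (48000g, 4 °C) and resuspended with 100 mM KCl. Ki is mean ± SEM of three determinations in triplicate.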

[3] = molecular target: GABA A receptor alpha-5/beta-3/gamma-2 (Rattus norvegicus) (UniProt P18508+P19969+P63079); experiment: Displacement of [3H]flumazenil from rat GABA-A alpha-5-beta-3-gamma-2 receptor expressed in HEK293 cells at 10 uM; type: cell-based
Method in brief: (§2)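 HEK293 membranes expressing rat α2β2γ2 or α5β3γ2 incubated with [3H]flumazenil 1-2 nM for 1 h at 4 °C, in 10 mM potassium phosphate pH 7.4 with 100 mM KCl. Compound tested at 10 µM.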

[4] = molecular target: GABA-A receptor; alpha-1/beta-2/gamma-2 (Rattus norvegicus, UniProt P18508+P62813+P63138); experiment: Displacement of [3H]flumazenil from rat GABA-A alpha-1-beta-2-gamma-2 receptor expressed in HEK293 cells; type: cell-based; method in brief: as §1
Sequence of GABA-A receptor; alpha-1/beta-2/gamma-2 (P18508 whole entry): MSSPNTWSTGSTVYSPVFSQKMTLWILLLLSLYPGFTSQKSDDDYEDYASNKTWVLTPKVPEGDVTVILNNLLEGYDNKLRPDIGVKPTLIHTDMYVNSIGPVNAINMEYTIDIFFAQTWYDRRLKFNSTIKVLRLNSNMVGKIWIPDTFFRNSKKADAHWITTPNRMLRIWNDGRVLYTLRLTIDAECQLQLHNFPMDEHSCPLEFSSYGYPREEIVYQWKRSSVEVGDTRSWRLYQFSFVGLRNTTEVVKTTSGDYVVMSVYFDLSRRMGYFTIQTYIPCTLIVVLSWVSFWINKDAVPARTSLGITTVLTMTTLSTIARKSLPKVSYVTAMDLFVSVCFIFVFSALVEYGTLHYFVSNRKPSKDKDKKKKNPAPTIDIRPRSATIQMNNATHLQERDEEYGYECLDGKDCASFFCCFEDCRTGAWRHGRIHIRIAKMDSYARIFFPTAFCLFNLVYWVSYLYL
Sequence of GABA-A receptor; alpha-1/beta-2/gamma-2 (P62813 whole entry): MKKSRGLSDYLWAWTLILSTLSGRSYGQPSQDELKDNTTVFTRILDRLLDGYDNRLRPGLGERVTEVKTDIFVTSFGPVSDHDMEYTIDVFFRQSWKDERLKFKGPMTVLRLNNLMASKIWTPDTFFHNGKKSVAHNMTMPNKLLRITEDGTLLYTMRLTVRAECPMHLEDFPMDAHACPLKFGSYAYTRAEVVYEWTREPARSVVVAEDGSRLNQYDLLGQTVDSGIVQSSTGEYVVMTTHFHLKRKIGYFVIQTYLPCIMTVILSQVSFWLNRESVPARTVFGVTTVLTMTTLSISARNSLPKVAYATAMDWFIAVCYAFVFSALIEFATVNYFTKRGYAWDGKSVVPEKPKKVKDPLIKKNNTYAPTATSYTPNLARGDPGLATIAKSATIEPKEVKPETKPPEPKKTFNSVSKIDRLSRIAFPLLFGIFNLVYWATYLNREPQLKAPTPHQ
Sequence of GABA-A receptor; alpha-1/beta-2/gamma-2 (P63138 whole entry): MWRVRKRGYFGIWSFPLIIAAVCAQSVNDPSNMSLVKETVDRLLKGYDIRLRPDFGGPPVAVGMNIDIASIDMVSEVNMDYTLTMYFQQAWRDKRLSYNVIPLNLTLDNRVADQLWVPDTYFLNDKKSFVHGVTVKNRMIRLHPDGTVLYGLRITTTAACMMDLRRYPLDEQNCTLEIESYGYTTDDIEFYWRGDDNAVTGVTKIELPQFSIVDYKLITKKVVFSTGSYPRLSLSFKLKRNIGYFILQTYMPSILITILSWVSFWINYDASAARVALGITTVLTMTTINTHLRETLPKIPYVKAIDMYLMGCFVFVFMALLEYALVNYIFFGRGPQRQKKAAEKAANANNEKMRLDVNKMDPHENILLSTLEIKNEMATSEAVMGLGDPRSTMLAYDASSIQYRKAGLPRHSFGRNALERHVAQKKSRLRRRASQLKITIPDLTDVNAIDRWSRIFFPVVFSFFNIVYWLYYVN

[5] = molecular target: GABA A receptor alpha-5/beta-3/gamma-2 (Rattus norvegicus, UniProt P18508+P19969+P63079); experiment: Displacement of [3H]flumazenil from rat GABA-A alpha-5-beta-3-gamma-2 receptor expressed in HEK293 cells; type: cell-based; method in brief: as §1
Sequence of GABA A receptor alpha-5/beta-3/gamma-2 (P18508 whole entry): as the sequence (P18508 whole entry) above
Sequence of GABA A receptor alpha-5/beta-3/gamma-2 (P19969 whole entry): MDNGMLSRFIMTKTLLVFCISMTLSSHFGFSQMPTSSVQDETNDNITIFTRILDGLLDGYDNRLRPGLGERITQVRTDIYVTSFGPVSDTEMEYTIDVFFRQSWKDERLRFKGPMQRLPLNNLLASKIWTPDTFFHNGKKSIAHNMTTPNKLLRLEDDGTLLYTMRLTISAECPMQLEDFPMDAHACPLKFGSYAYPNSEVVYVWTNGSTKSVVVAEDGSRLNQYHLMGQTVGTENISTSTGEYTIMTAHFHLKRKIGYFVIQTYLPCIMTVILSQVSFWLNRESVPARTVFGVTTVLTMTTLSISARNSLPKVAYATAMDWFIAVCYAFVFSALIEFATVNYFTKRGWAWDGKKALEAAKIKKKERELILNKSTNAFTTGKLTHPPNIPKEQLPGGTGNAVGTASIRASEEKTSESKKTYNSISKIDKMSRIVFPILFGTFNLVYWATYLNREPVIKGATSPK
Sequence of GABA A receptor alpha-5/beta-3/gamma-2 (P63079 whole entry): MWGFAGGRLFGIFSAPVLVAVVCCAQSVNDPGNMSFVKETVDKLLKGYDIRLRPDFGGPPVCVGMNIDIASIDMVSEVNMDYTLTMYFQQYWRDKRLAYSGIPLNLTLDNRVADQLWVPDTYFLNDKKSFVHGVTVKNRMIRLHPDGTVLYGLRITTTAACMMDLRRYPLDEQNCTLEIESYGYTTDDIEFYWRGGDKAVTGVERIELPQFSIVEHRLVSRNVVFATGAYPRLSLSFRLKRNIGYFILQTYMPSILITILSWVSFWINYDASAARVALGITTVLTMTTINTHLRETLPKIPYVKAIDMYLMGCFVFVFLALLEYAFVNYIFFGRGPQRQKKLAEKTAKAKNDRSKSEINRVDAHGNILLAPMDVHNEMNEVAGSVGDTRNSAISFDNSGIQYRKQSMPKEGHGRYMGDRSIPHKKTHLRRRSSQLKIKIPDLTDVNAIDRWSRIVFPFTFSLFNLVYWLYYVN

Mus musculus [6] = experiment: Anxiolytic effect in CD1 mouse assessed as increase in time spent in white compartment at 20 mg/kg, ip by light/dark box test; type: functional, organism-based; parameters: dose 20 mg/kg
Method in brief: (§3)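 Male CD-1 mice (35-40 g), acclimatized 4 weeks to a reversed light cycle. […] Testing started 1 h later, with mouse placed in the lit chamber for a 5 min videotaped session.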

Mus musculus [7] = experiment: Anxiolytic effect in CD1 mouse assessed as increase in number of transfers from lit to the dark area at 20 mg/kg, ip by light/dark box test; type: functional, organism-based; parameters: dose 20 mg/kg; method in brief: as §3
[8] = molecular target: GABA-A receptor; alpha-1/beta-2/gamma-2 (Rattus norvegicus) (UniProt P18508+P62813+P63138); experiment: Agonist activity at rat GABA-A alpha-1-beta-2-gamma-2 receptor expressed in HEK293 cells assessed as increase in 36Cl- influx; type: functional, cell-based
Method in brief: (§4)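 36Cl- uptake in HEK293 cells stably expressing rat α1β2γ2 or α2β2γ2, grown 3 days on polylysine-coated coverslips. Cells washed in HEPES/NaCl buffer pH 7.4, then dipped at room temperature into 36Cl- (2 µCi/mL) with drug, with or without GABA at EC20. Influx stopped after 8 s in ice-cold buffer with 0.1 mM picrotoxin. Result is % increase of EC20 GABA response, ≥5 independent experiments.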

[9] = molecular target: Gamma-aminobutyric acid receptor subunit alpha-2 (Rattus norvegicus) (UniProt P23576); experiment: Agonist activity at rat GABA-A alpha-2-beta-2-gamma-2 receptor expressed in HEK293 cells assessed as increase in 36Cl- influx; type: functional, cell-based; method in brief: as §4
Sequence of Gamma-aminobutyric acid receptor subunit alpha-2 (Rattus norvegicus) (P23576 whole entry): as the sequence (P23576 whole entry, one chain of several) above

Mus musculus [10] = experiment: Toxicity in CD1 mouse assessed as sedative effect at 20 mg/kg, ip by light/dark box test; type: organism-based; parameters: dose 20 mg/kg, route intraperitoneal; details: in vivo; method in brief: as §3
Bos taurus = species on record: Bos taurus; experiment: Displacement of [3H]flumazenil from Benzodiazepine receptor in bovine cerebral cortex membrane at 10 uM; type: cell membranes
Mus musculus [11] = experiment: Anxiolytic effect in CD1 mouse assessed as increase in number of transfers from lit to the dark area at 1.25 mg/kg, ip by light/dark box test; type: functional, organism-based; parameters: dose 1.25 mg/kg
Method in brief: (§5)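 Male CD-1 albino mice (35-40 g), acclimatized 4 weeks to reversed 12 h light cycle, dosed ip in 1% carboxymethylcellulose vehicle; 1 h later placed in centre of lit chamber of light/dark box for 5 min, videotaped. Scored time in white compartment, lit/dark transfers, and rearings plus line crossings (activity) expressed per TW; n = 4-6, mean ± SEM versus vehicle.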

Mus musculus [12] = experiment: Anxiolytic effect in CD1 mouse assessed as increase in time spent in white compartment at 1.25 mg/kg, ip by light/dark box test; type: functional, organism-based; parameters: dose 1.25 mg/kg; method in brief: as §5
Mus musculus [13] = experiment: Toxicity in CD1 mouse assessed as sedative effect at 1.25 mg/kg, ip by light/dark box test; type: organism-based; parameters: dose 1.25 mg/kg, route intraperitoneal; details: in vivo; method in brief: as §5
[14] = molecular target: Gamma-aminobutyric acid receptor subunit alpha-2 (Rattus norvegicus) (UniProt P23576); experiment: Displacement of [3H]flumazenil from rat GABA-A alpha-2-beta-2-gamma-2 receptor expressed in HEK293 cells at 10 uM; type: cell-based; method in brief: as §2

Structure (SMILES)	Ki [1]	Ki [2]	Ki [4]	further results
C[C@@H](NC(=O)C(=O)c1c[nH]c2ccccc12)c1ccccc1	1310 nM	1550 nM	–	–
COc1ccc2c(c1)CCC2NC(=O)C(=O)c1c[nH]c2ccccc12 (racemic)	636 nM	690 nM	246 nM	inhibition [3]: 28%
O=C(NC1CCc2cc([N+](=O)[O-])ccc21)C(=O)c1c[nH]c2ccc([N+](=O)[O-])cc12 (racemic)	178 nM	513 nM	200 nM	Ki [5]: 749 nM
O=C(NC1CCc2cc(F)ccc21)C(=O)c1c[nH]c2ccc([N+](=O)[O-])cc12 (racemic)	300 nM	810 nM	195 nM	Ki [5]: 1420 nM
O=C(NCc1ccccc1)C(=O)c1c[nH]c2ccccc12	120 nM	–	–	–
O=C(NCc1ccc([N+](=O)[O-])cc1)C(=O)c1c[nH]c2ccc([N+](=O)[O-])cc12	620 nM	2980 nM	293 nM	Ki [5]: 2220 nM
C[C@@H](NC(=O)C(=O)c1c[nH]c2ccc([N+](=O)[O-])cc12)c1ccccc1	17 nM	121 nM	–	Activity (Mus musculus [6]): Active; Activity (Mus musculus [7]): Active; Activity [8]: 35%; Activity [9]: 79%; Activity (Mus musculus [10]): Non-toxic
Cc1ccc2c(c1)CCC2NC(=O)C(=O)c1c[nH]c2ccccc12 (racemic)	–	–	–	inhibition (Bos taurus): 15%
Cc1ccc2c(c1)CCC2NC(=O)C(=O)c1c[nH]c2ccc([N+](=O)[O-])cc12 (racemic)	–	–	–	inhibition (Bos taurus): 2%
O=C(NCc1ccc(F)cc1)C(=O)c1c[nH]c2ccccc12	52 nM	118 nM	245 nM	Activity (Mus musculus [6]): Active; Ki [5]: 163 nM; Activity (Mus musculus [7]): Active; Activity [8]: 11%; Activity [9]: 85%; Activity (Mus musculus [10]): Non-toxic
O=C(NCc1ccccc1)C(=O)c1c[nH]c2ccc([N+](=O)[O-])cc12	117 nM	–	–	–
Cc1ccc(-c2nc3ccc(C)cn3c2CC(=O)N(C)C)cc1 [ZOLPIDEM]	51 nM	–	–	–
COc1ccc(CNC(=O)C(=O)c2c[nH]c3ccccc23)cc1	163 nM	1950 nM	195 nM	inhibition [3]: 30%
O=C(N[C@@H]1CCc2ccccc21)C(=O)c1c[nH]c2ccccc12	675 nM	3100 nM	–	–
O=C(NCc1ccc(F)cc1)C(=O)c1c[nH]c2ccc([N+](=O)[O-])cc12	–	–	–	inhibition (Bos taurus): 24%
COc1ccc(CNC(=O)C(=O)c2c[nH]c3ccc([N+](=O)[O-])cc23)cc1	53 nM	1650 nM	–	–
COc1ccc2c(c1)CCC2NC(=O)C(=O)c1c[nH]c2ccc([N+](=O)[O-])cc12 (racemic)	13 nM	231 nM	28 nM	Ki [5]: 252 nM
O=C(NC1CCc2cc([N+](=O)[O-])ccc21)C(=O)c1c[nH]c2ccccc12 (racemic)	–	–	–	inhibition (Bos taurus): 47%
O=C(N[C@@H]1CCc2ccccc21)C(=O)c1c[nH]c2ccc([N+](=O)[O-])cc12	28 nM	85 nM	–	Activity (Mus musculus [6]): inactive; Activity (Mus musculus [7]): inactive; Activity [8]: 1%; Activity [9]: 48%
CN1C(=O)CN=C(c2ccccc2)c2cc(Cl)ccc21 [DIAZEPAM]	10 nM	–	–	Activity (Mus musculus [11]): Active; Activity (Mus musculus [12]): Active; Activity (Mus musculus [13]): Non-toxic; Activity [9]: 81%
O=C(NC1CCc2cc(F)ccc21)C(=O)c1c[nH]c2ccccc12 (racemic)	2160 nM	–	2050 nM	inhibition [14]: 29%; inhibition [3]: 44%
O=C(NCc1ccc([N+](=O)[O-])cc1)C(=O)c1c[nH]c2ccccc12	21 nM	210 nM	–	–
